Legend:
[1] = melting temperature; fluorescence melt of hairpins on a sequencing array, two-state fit, raised by 9.35 °C to match UV melts; settings: sodium 0.088 M
Method in brief: (§1)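 Melting temperature and folding enthalpy were derived from bootstrapped two-state fits. The fitted temperatures were raised by 9.35 °C to agree with UV melts, and four replicates were combined by inverse variance. The underlying data were Cy3 fluorescence images of library hairpins, with annealed Cy3 and quencher oligos, on a sequenced MiSeq flow cell in 50 mM Na-HEPES pH 8.0, 25 mM NaCl, taken in 2.5 °C steps up to 60 °C, normalised to pre-quench Cy3 and to control constructs.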

[2] = folding enthalpy; higher = less favourable; fluorescence melt of hairpins on a sequencing array, two-state fit; settings: sodium 0.088 M
Method in brief: as §1

| Sequence | Tm [1] | folding enthalpy [2] |
| --- | --- | --- |
| GTAGTTGGAAACAATTAC (((.(((....))).))) | 34.2 °C | -23.4 kcal/mol |
| GAGGGCGGAAACGCCTTC ((.((((....)))).)) | 50.5 °C | -13.8 kcal/mol |
| GTGAATCGAAAGATGCAC (((.(((....))).))) | 50.3 °C | -31.4 kcal/mol |
| GGGAAGGCGAAAGCCCCC (((..(((....)))))) | 48.1 °C | -14 kcal/mol |
| GATCTCGATAGAGATC ((((((....)))))) | 66.8 °C | -36 kcal/mol |
| GGGCTCGAAAGAGTGCCC ((((((....)))..))) | 51.3 °C | -34.1 kcal/mol |
| GACGATCCGAAAGGAGTC (((..(((....)))))) | 39.8 °C | -22.1 kcal/mol |
| GCATCTACGAAAGTATGC (((..(((....)))))) | 34.6 °C | -20.7 kcal/mol |
| GGAGACGAAAGTCTATCC ((((((....)))..))) | 32.8 °C | -12.5 kcal/mol |
| GACTCTGGAAACAGAGCC (.(((((....))))).) | 43 °C | -18.3 kcal/mol |
| GGACTGCGAAAGCAATCC (((.(((....))).))) | 47.8 °C | -12.7 kcal/mol |
| GAATCCGAAAGGATGTTC ((((((....)))..))) | 37.3 °C | -13.8 kcal/mol |
| GCTAGGCGAAAGCCACGC ((..(((....)))..)) | 41.5 °C | -14.3 kcal/mol |
| GAGCAGGCGAAAGCCCTC (((..(((....)))))) | 31.7 °C | -9.52 kcal/mol |
| GCAGGAACGAAAGTTTGC (((..(((....)))))) | 36 °C | -16.6 kcal/mol |
| GGCCCGACGAAAGTCGCC (((..(((....)))))) | 35.2 °C | -8.24 kcal/mol |
| CGTATCGGAAACGACACG (((.(((....))).))) | 42.6 °C | -31.2 kcal/mol |
| GATCCGCTACCGGATC ((((((....)))))) | 56.8 °C | -48 kcal/mol |
| GTTGTCGGAAACGGCAAC ((((.((....)).)))) | 56.2 °C | -37.7 kcal/mol |
| GACCAGGAAACTGGTC ((((((....)))))) | 63.4 °C | -39 kcal/mol |
| GTAGACGAAAGTCACTAC ((((((....)))..))) | 41.1 °C | -14.2 kcal/mol |
| GCGCGCGAAAGCGTTCGC ((((((....)))..))) | 53.3 °C | -14.6 kcal/mol |
| GCTGTCCGAAAGGAAAGC (((.(((....))).))) | 53.7 °C | -37.8 kcal/mol |
| GATCACTGATGTGATC ((((((....)))))) | 55.9 °C | -34.5 kcal/mol |

| Sequence | Tm [1] | folding enthalpy [2] |
| --- | --- | --- |
| GCGGGTACCCGC ((((....)))) | 67.7 °C | -34.1 kcal/mol |
| GTTGGAGGAAACTTCGAC ((.(.((....)).).)) | 34.2 °C | -24.3 kcal/mol |
| CGTAGCGGAAACGCAACG (((.(((....))).))) | 53 °C | -29.5 kcal/mol |
| GCAGTTCGAAAGAAGTGC (((.(((....))).))) | 56.2 °C | -51 kcal/mol |
| GCGAATGATCGC ((((....)))) | 42.3 °C | -17.7 kcal/mol |
| GATCGTGAAACGATC ((((((...)))))) | 66.8 °C | -36.8 kcal/mol |
| GCTTCTGGAAACAGAGGC ((.((((....)))).)) | 48.3 °C | -33 kcal/mol |
| GCTTAGCGAAAGCTAGC (((.(((....)))))) | 53.8 °C | -19.2 kcal/mol |
| GCACGTGCGAAAGCATGC (((..(((....)))))) | 40.4 °C | -8.57 kcal/mol |
| GGCAACCCGAAAGGGGCC (((..(((....)))))) | 55.4 °C | -23.8 kcal/mol |
| GACAACCCGAAAGGGGTC (((..(((....)))))) | 39.1 °C | -12.9 kcal/mol |
| GCGAGACCTCGC ((((....)))) | 56.5 °C | -13.8 kcal/mol |
| GATCTCGGGTGAGATC ((((((....)))))) | 52.2 °C | -30 kcal/mol |
| GTCCAAGGAAACTTGGGC (.(((((....))))).) | 51.1 °C | -46.6 kcal/mol |
| GCTCACGAAAGTGCAAGC ((((((....)))..))) | 39.4 °C | -17.4 kcal/mol |
| GGGGACGAAAGTCACCC ((((((....))).))) | 65.7 °C | -17.6 kcal/mol |
| GACCACGAAAGTGGTGTC ((((((....)))..))) | 55.4 °C | -12.2 kcal/mol |
| GTAGGCGAAAGCCGTAC ((((((....))).))) | 57.3 °C | -13 kcal/mol |
| GTATGGGGAAACCCACAC ((.((((....)))).)) | 35.1 °C | -18.9 kcal/mol |
| GGCCCTGGAAACAGAGCC (((.(((....))).))) | 48.7 °C | -41.2 kcal/mol |
| GGGGACGGAAACGTCCTC (.(((((....))))).) | 58.7 °C | -13.7 kcal/mol |
| GTTTGCGAAAGCAGTAAC ((((((....)))..))) | 30.6 °C | -12.9 kcal/mol |
| GATCAGACACTGATC ((((((...)))))) | 48.6 °C | -47.1 kcal/mol |
| GGAACCCCGAAAGGGTCC (((..(((....)))))) | 45.9 °C | -15.5 kcal/mol |

| Sequence | Tm [1] | folding enthalpy [2] |
| --- | --- | --- |
| GCCCCCGGAAACGGGAGC ((.((((....)))).)) | 54.2 °C | -25 kcal/mol |
| GTGAAGGGAAACCTCCAC (((.(((....))).))) | 38.5 °C | -19.9 kcal/mol |
| GAATATCCGAAAGGATTC (((..(((....)))))) | 28.5 °C | -13.4 kcal/mol |
| GATCGATCAGTCGATC ((((((....)))))) | 51.1 °C | -43.1 kcal/mol |
| GCCCCCCGAAAGGGAGGC (((.(((....))).))) | 67 °C | -29.8 kcal/mol |
| GATCACACAAGTGATC ((((((....)))))) | 56.2 °C | -42.4 kcal/mol |
| GTGATCGAAAGATTCAC ((((((....))).))) | 43.4 °C | -24.1 kcal/mol |
| GGTATGGGAAACCATATC (.(((((....))))).) | 39.7 °C | -24.1 kcal/mol |
| GCACAGCGAAAGCCGGGC ((.(.((....)).).)) | 55.7 °C | -22.4 kcal/mol |
| CGCGGAACATTCCGCG ((((((....)))))) | 65.3 °C | -35.9 kcal/mol |
| GATAGGGCGAAAGCCATC (((..(((....)))))) | 31.2 °C | -9.11 kcal/mol |
| GCCTCGACGAAAGTCGGC (((..(((....)))))) | 52.1 °C | -6.95 kcal/mol |
| TGAGTGAAAACTCA (((((....))))) | 42.4 °C | -18.3 kcal/mol |
| GTTCTGCGAAAGCATAAC (((.(((....))).))) | 43.7 °C | -25 kcal/mol |
| GTGCAGGGAAACCTGTAC ((.((((....)))).)) | 49.6 °C | -36.1 kcal/mol |
| GCCGCGCGAAAGCGAAGC ((..(((....)))..)) | 46 °C | -12.9 kcal/mol |
| GCATGGGAAACCATGC ((((((....)))))) | 65.6 °C | -34.4 kcal/mol |
| GACTGTACGAAAGTAGTC (((..(((....)))))) | 36.9 °C | -28.8 kcal/mol |
| GCGGTAAACCGC ((((....)))) | 56 °C | -26.2 kcal/mol |
| GATCGGTAGTCCGATC ((((((....)))))) | 55.6 °C | -44.4 kcal/mol |
| GGTACGGGAAACCGTGCC ((.((((....)))).)) | 59.7 °C | -40.9 kcal/mol |
| GCGGGTCCCCGC ((((....)))) | 66.8 °C | -23.5 kcal/mol |
| GCAGTGCGAAAGCAGAGC ((..(((....)))..)) | 50.9 °C | -11.6 kcal/mol |
| GTCTGTGGAAACACAAAC ((.((((....)))).)) | 28.1 °C | -12.3 kcal/mol |

| Sequence | Tm [1] | folding enthalpy [2] |
| --- | --- | --- |
| GTTTTTGGAAACGAAAAC (((((.(....).))))) | 40.4 °C | -31.3 kcal/mol |
| GCAAGCGAAAGCTATGC ((((((....))).))) | 51.2 °C | -23 kcal/mol |
| GGCCACGAAAGTGAGCC ((((((....))).))) | 65.8 °C | -27.1 kcal/mol |
| GTCCGTGGAAACATGGAC ((((.((....)).)))) | 53.6 °C | -36.9 kcal/mol |
| GATCTCACTCGAGATC ((((((....)))))) | 52.1 °C | -50.8 kcal/mol |
| GCACTGCGAAAGCACAGC ((..(((....)))..)) | 29.2 °C | -11.6 kcal/mol |
| GAGGGCGAAAGCCTACTC ((((((....)))..))) | 41.1 °C | -11 kcal/mol |
| GAACGCGGAAACGCACTC ((..(((....)))..)) | 30.1 °C | -8.19 kcal/mol |
| GCATACGAAAGTAGTGC ((((((....))).))) | 44.6 °C | -24.1 kcal/mol |
| GCACGGCGAAAGCCATGC (((.(((....))).))) | 55.1 °C | -36 kcal/mol |
| GCCATTGGAAACAACGGC (((.(((....))).))) | 43 °C | -33.1 kcal/mol |
| GCTAGGCGAAAGCCGGGC ((..(((....)))..)) | 60 °C | -16 kcal/mol |
| GGTCGAGAAATCGACC ((((((....)))))) | 66.2 °C | -40 kcal/mol |
| GCGTGGTCACGC ((((....)))) | 57.5 °C | -26.3 kcal/mol |
| GGAGTCGAAAGACGCTCC ((((((....)))..))) | 42.3 °C | -12.6 kcal/mol |
| GCGATTGATCGC ((((....)))) | 53.1 °C | -31.5 kcal/mol |
| CGGGTTCGGAAACGACCG (((..(((....)))))) | 39.4 °C | -19.9 kcal/mol |
| GGTTCCGGAAACAGAACC (((((.(....).))))) | 41.1 °C | -35.7 kcal/mol |
| GTGGGCGAAAGCCATCAC ((((((....)))..))) | 39.7 °C | -11.4 kcal/mol |
| GATCGAGGCCTCGATC ((((((....)))))) | 62.2 °C | -49.1 kcal/mol |
| GACGTGGGAAACCACGTC (((((((....))))))) | 68.8 °C | -37.1 kcal/mol |
